Source: PubChem BioAssay (several laboratories)
A selection: hits, their analogues and other compounds. The true share with any hit is near 8.9%.
b-catenin transl: modulators of beta-catenin nuclear translocation; HeLa beta-catenin nuclear translocation, immunofluorescence imaging; AID 1665; nuclear translocation activity, % at 5 µM; hit rate 0.3% among 190,000;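 active = nuclear translocation activity above 50% at 5 µM, with a well cell count of 50 or more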;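 note: per-cell ratio of nuclear to cytoplasmic median beta-catenin stain intensity; plate controls were DMSO negative control for no effect and GSK-3 inhibitor IX positive control for full effect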
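Signal – beta-catenin immunofluorescence imaging with DAPI · Test system – human HeLa cell line · Dosing – 5 µM primary single dose, 0.1% DMSO, 0.02–20 µM confirmation series · Measure – % activation, nuclear-to-cytoplasmic median beta-catenin signal ratio per cell · Incubation – 24 h compound exposure at 37°C, 5% CO2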
Dynein cargo inh: blocks dynein driven cargo transport along microtubules. 3617.4 mouse cells, GR-EGFP nuclear translocation imaging; test concentration mostly 20 µM; stimulated with dexamethasone, 1 µM; active compounds read low. z-score, hits read low. hit rate 0.47% among 220,000. AID 1381;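 active = plate z-score of nuclear minus cytoplasmic receptor signal below a set negative limit, without overly bright fluorescence or cell loss, cut at about -3.5 in these data, passing the limit was not always enough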;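 note: z-score of nuclear minus cytoplasmic ring GR-EGFP intensity difference per well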
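Buffer or medium: Induction medium lacking tetracycline, stripped serum | Also added: Dexamethasone agonist, 1.0 µM final, for 30 min | Timing: 48 h induction, 1 h compound, 30 min dex at 37 °C | Detection: Formaldehyde fixation, Hoechst nuclear stain, 10x automated fluorescence imaging | Measure: Nuclear versus cytoplasmic GR-EGFP signal, averaged per well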
Lmaj promast: inhibitors of Leishmania major promastigote growth. Leishmania major promastigotes, resazurin fluorescence viability. inhibition, % at 10 µM. hit rate 9% among 200,000; in the data active = inhibition above about 50%;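 note: promastigotes grown with compound for 44 hours at 28 °C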
HSV replic up: HSV replication enhancement; HSV replication augmentation in cells, fold increase; maximum fold increase; hit rate 0.005% among 220,000; in the data active = maximum fold increase above about 1.5; tested in PC3 cells
MT stabilizer: microtubule stabilizers in HeLa cells | HeLa tubulin immunostaining HCS, 24 h; share of cells brighter than vehicle mean+2SD | % tubulin-high responders, % at 10 µM | hit rate 0.83% among 200,000 | AID 2205;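 active = plate Z-score above 3 for both tubulin-high and condensed-nucleus cell shares, with cell loss under 80%, at 10 µM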;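 note: anti alpha tubulin signal scored within the nucleus-defined area of each cell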
L major 1uM: L. major promastigote growth inhibition, 1 uM repeat; shares compounds with Lmaj promast; resazurin fluorescence, 48 h; inhibition, % at 1 µM; hit rate 13% among 1,100; AID 1258;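 active = inhibition above about 50% in both repeat tests, limit read from the data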
* marks the source's active call; other numbers are inactive results; i = inactive; · = no result shown.

SMILES | b-catenin transl | Dynein cargo inh | Lmaj promast | HSV replic up | MT stabilizer | L major 1uM
COc1ccccc1NC(=O)c1ccc(S(=O)(=O)N2CCOCC2)cc1 | -2 | 0.76 | 3 | i | 5 | ·
COc1ccc(OC)c(S(=O)(=O)N2CCNCC2)c1 | 1 | -0.17 | · | i | · | ·
Brc1ccc(CNCc2cccs2)cc1 | -2 | -0.24 | -2 | · | 2 | ·
COc1ccc(CC(=O)NC(C)c2nnc(SCC(=O)c3ccc(Br)cc3)n2C)cc1 (stereo unspecified) | · | 0.041 | 75* | i | 3 | -4
CCn1c(N2CCN(S(=O)(=O)c3ccc(Cl)cc3)CC2)nc2ccccc21 | 0 | 1.8 | 81* | i | 4 | -6
Oc1ccc(-c2[nH]nc(-c3ccccc3)c2-c2nc3ccccc3[nH]2)cc1 | -4 | 0.011 | -6 | i | 3 | ·
CC(=O)Nc1cccc(Oc2cc(C#N)c(C#N)cc2N2CCCCCC2)c1 | · | 2.1 | 61* | i | 3 | 0
Brc1cccc(-c2n[nH]c(-c3ccccc3)n2)c1 | 3 | 1.7 | 57* | · | 3 | 0
CCOC(=O)C1=C(C)N=C2SCCC(=O)N2[C@@H]1/C=C/c1ccccc1 | 1 | -0.75 | -1 | i | 2 | ·
Cc1sc2c(c1C)c(=O)nc1n2Cc2ccccc2-1 | 0 | 1.4 | 82* | · | 1 | 1
COc1ccc(CC2NCCC3(O)CCCCC23)cc1 (stereo unspecified) | -2 | 0.33 | 68* | i | 6 | -7
CSc1c2c(nc3ncnn13)CCC2 | · | 0.56 | 51* | i | 3 | -15
O=C(Nc1ccc(Cl)cn1)c1ccc([N+](=O)[O-])o1 | 5 | -1.9 | 100* | i | 8.3* | 80*
CCn1cc(C(=O)N[C@H](C)c2ccccc2)c(=O)c2cc(F)c(N3CCN(C)CC3)cc21 | -14 | 3.1 | 85* | i | 2 | -10
CC(C)CCNC(=O)C(c1cccs1)N(CC1CCCO1)C(=O)Cn1nnc2ccccc21 (stereo unspecified) | 0 | -0.27 | -3 | i | 3 | ·
CN(Cc1cn(C)nc1-c1cccc(Cl)c1)C1CCOCC1 | 1 | 0.99 | -4 | i | 3 | ·
COC(=O)C(Cc1cnc(Cl)s1)(C(=O)OC)c1ccc([N+](=O)[O-])cc1[N+](=O)[O-] | -4 | -0.32 | 63* | i | 3 | -15
Cc1cc(C)c2c(C)nn(-c3ccccc3)c2n1 | · | 2.7 | -1 | i | 1 | ·
Cc1[nH]c2c(Cl)cccc2c(=O)c1CN1CCCC1 | · | -0.45 | 100* | · | 8 | 93*
Cc1ccccc1-c1cc2c(nn1)-c1ccccc1C2=O | 3 | -1.2 | 93* | i | 2 | -13
CC(SCC(=O)NC12CC3CC(CC(C3)C1)C2)C(=O)O (stereo unspecified) | -1 | 0.46 | 56* | i | 2 | 0
COc1ccc(CCNC(=O)C2CC(=O)N(c3ccc(F)cc3)C2)cc1OC (stereo unspecified) | -4 | -0.39 | -6 | i | 4 | ·
Cc1ccc(CNC(=O)c2cccc(OCc3c(C)noc3C)c2)cc1 | -3 | 1.2 | 80* | i | 6 | 34
CCOC(=O)C1CCN(S(=O)(=O)c2ccc(NC(C)=O)c(Cl)c2)CC1 | -2 | -0.55 | · | i | · | ·
CN1CCCN(C2C3CC4CC(C3)CC2C4)CC1 (stereo unspecified) | · | 1.8 | 52* | · | 3 | -12
SMILES | b-catenin transl | Dynein cargo inh | Lmaj promast | HSV replic up | MT stabilizer | L major 1uM
COCCCC/C(=N\OCCN)c1ccc(C(F)(F)F)cc1 | -3 | -0.041 | 80* | i | 4 | -1
Cn1cccc1Cc1nnc(SCC(=O)NCC2CCCO2)n1-c1ccc(F)cc1 (stereo unspecified) | 0 | 0.4 | -3 | i | 3 | ·
Fc1ccccc1Sc1ccccc1CNC1=NCCN1 | · | 3.9 | 99* | i | 3 | 5
COC(=O)c1ccc2c(c1)C(C)(C)C(/C=C/c1ccc(OC)c(OC)c1OC)=[N+]2C | -4 | -3 | 101* | i | 3 | 101*
CCc1ccc(NSc2ccccc2[N+](=O)[O-])cc1 | 1 | 1.3 | 99* | i | 46* | 71*
COc1cccc(C(=O)N(Cc2ccc3c(c2)OCO3)Cc2nc3ccccc3c(=O)[nH]2)c1 | -3 | 1.1 | 82* | i | 4 | -19
COc1ccc(N2COC3c4cccc5cccc(c45)C32)cc1 (stereo unspecified) | -4 | 0.59 | 75* | i | 5 | -3
COc1cc(Cl)c(C)cc1NC(=O)c1cccc(OC)c1OC | 1 | 1.1 | 8 | i | 1 | ·
Cc1[nH]c2ccccc2c1SCCN | · | -0.22 | -1 | i | 5 | ·
CC1CC2(C)Oc3ccccc3CC2C(C)C1CNCCCN(C)C (stereo unspecified) | 57* | 2.6 | 100* | i | 3 | 23
COc1ccc(-c2nnc(NC(=O)c3cc(Cl)ccc3Cl)o2)cc1 | · | -1 | 42 | i | 6 | ·
COCC(=O)N/N=C/c1ccc(Sc2nc3ccccc3s2)o1 | 12 | -0.33 | 81* | i | 3 | -8
COc1cc(NC(=S)NC(=O)c2cccs2)ccc1NC(=O)C(C)C | 0 | 0.29 | 14 | i | 9 | ·
COc1ccc(-n2c(C)cc(C(=O)CN3C(=O)NC4(CCCc5sccc54)C3=O)c2C)cc1 (stereo unspecified) | -2 | 1.1 | 15 | i | 2 | ·
Cc1c(O)ccc(/C(Cc2ccc3ccccc3n2)=N\O)c1O | 0 | -0.67 | 59* | i | 2 | -10
COC(=O)c1cc(NC(=O)c2ccc(OC)cc2)c(=O)oc1C | 20 | -1.3 | 3 | i | 2 | ·
CCCCOc1nc2c(c(=O)n(C)c(=O)n2C)n1C | 0 | 0.19 | · | i | · | ·
COc1cccc(C2c3c(-c4ccccc4O)n[nH]c3C(=O)N2Cc2ccco2)c1 (stereo unspecified) | 1 | -0.35 | · | i | · | ·
O=C(NC1CCCCC1)N1CCSC1=Nc1ccccc1 | 2 | -0.55 | 19 | i | 4 | ·
CC1(C)CC(=O)c2c(nn(-c3ccccc3)c2N)C1 | 2 | 3.2 | 5 | i | 5 | ·
Cc1ccc(CCN=c2c([N+](=O)[O-])nn(-c3ccccc3)n2O)cc1 | 1 | 0.25 | 47 | i | 4 | ·
COc1ccc(N2CCN(C(=O)C(C)(C)Oc3ccc(Cl)cc3)CC2)cc1 | -2 | 0.39 | 98* | i | 4 | ·
O=C(Nc1cccc(-c2nnn(CC(=O)N3CCc4ccccc4C3)n2)c1)C1CCC1 | 2 | 0.46 | 99* | i | 2 | -2
c1ccc(CN2CCN(Cc3nnc(-c4ccccc4)o3)CC2)cc1 | -1 | 0.57 | 80* | i | 1 | ·
Cc1ccc(NC(=O)CCC(C(=O)O)N2C(=O)c3ccccc3C2=O)cc1 (stereo unspecified) | 0 | 0.45 | -3 | i | 3 | ·
COc1cccc(C2C(C#N)=C(N)N(c3ncn[nH]3)C3=C2C(=O)CCC3)c1 (stereo unspecified) | -1 | -0.33 | -10 | i | 5 | ·
Cc1cc(-c2csc(N)n2)c(C)n1C | · | -0.59 | 6 | i | 1 | ·
